Values joined by “and” are separate entries in the source; they are usually repeats but may differ in a detail not shown here. Equal values may be shown once.
Test system: HEK-293T
Assay: Multiplex assay against HEK293T
Assay type: toxicity, cell-based
Conditions: human, 12 h, 1 µM, compound concentration 1 uM
Outline: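 Four dyes were applied at seeding to live cells: Hoechst33342, BioTracker Green Microtubule Cytoskeleton Dye, MitoTracker Red and Annexin V Alexa Fluor 680. Imaging after compound addition used a CQ1 microscope at 37°C and 5% CO2. CellPathfinder machine-learning gating then sorted cells into Hoechst high-intensity objects or normal cells, normal cells into healthy, pyknosed or fragmented nuclei, and pyknosed cells into mitotic or apoptotic, with tubulin, mitochondrial-mass and membrane-permeability phenotypes given as per cents of healthy-nucleus cells.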

Compound | Population Apoptotic (%) | Population Fragmented Nuclei (%) | Population Healthy Nuclei (%) | Population Hoechst High Intensity Objects (%) | Population Membrane Permeable-Phenotype (%) | Population Mitochondria Different-Phenotype (%) | Population Mitotic Cells (%) | Population Normal (%) | Population Pyknosed Nuclei (%) | Population Tubulin-Different-Phenotype (%)
CCCCCC(O)/C=C/[C@H]1C(=O)CC(O)C1C/C=C\CCCC(=O)O (stereo partly specified) | 29% and 39% | 8% and 7% | 80% and 83% | 8% and 6% | 0% | 44% and 56% | 70% and 60% | 91% and 93% | 11% and 9% | 23% and 20%
COc1cc(Nc2ncc3c(n2)-c2ccc(Cl)cc2C(c2c(F)cccc2OC)=NC3)ccc1C(=O)O [ALISERTIB] | 38% and 61% | 3% and 7% | 88% and 85% | 5% and 7% | 0% | 44% and 69% | 61% and 38% | 94% and 93% | 7% | 46% and 49%

Same assay, conditions: human, 12 h, 1 µM, compound concentration 1 uM

Compound | Total Cell Count
CCCCCC(O)/C=C/[C@H]1C(=O)CC(O)C1C/C=C\CCCC(=O)O (stereo partly specified) | 409 and 383

Same assay, conditions: human, 12 h, 10 µM, compound concentration 10 uM

Compound | Population Apoptotic (%) | Population Fragmented Nuclei (%) | Population Healthy Nuclei (%) | Population Hoechst High Intensity Objects (%) | Population Membrane Permeable-Phenotype (%) | Population Mitochondria Different-Phenotype (%) | Population Mitotic Cells (%) | Population Normal (%) | Population Pyknosed Nuclei (%) | Population Tubulin-Different-Phenotype (%)
CCCCCC(O)/C=C/[C@H]1C(=O)CC(O)C1C/C=C\CCCC(=O)O (stereo partly specified) | 48% and 54% | 6% | 79% and 77% | 9% and 7% | 0% | 48% and 59% | 51% and 46% | 90% and 92% | 14% and 15% | 31% and 25%
COc1cc(Nc2ncc3c(n2)-c2ccc(Cl)cc2C(c2c(F)cccc2OC)=NC3)ccc1C(=O)O [ALISERTIB] | 61% and 88% | 8% and 9% | 74% and 72% | 9% and 15% | 0% | 80% and 82% |  | 90% and 84% | 16% and 17% | 68% and 54%

Same assay, conditions: human, 12 h, 10 µM, compound concentration 10 uM

Compound | Total Cell Count
CCCCCC(O)/C=C/[C@H]1C(=O)CC(O)C1C/C=C\CCCC(=O)O (stereo partly specified) | 409 and 343

Same assay, conditions: human, 24 h, 1 µM, compound concentration 1 uM

Compound | Population Apoptotic (%) | Population Fragmented Nuclei (%) | Population Healthy Nuclei (%) | Population Hoechst High Intensity Objects (%) | Population Membrane Permeable-Phenotype (%) | Population Mitochondria Different-Phenotype (%) | Population Mitotic Cells (%) | Population Normal (%) | Population Pyknosed Nuclei (%) | Population Tubulin-Different-Phenotype (%)
CCCCCC(O)/C=C/[C@H]1C(=O)CC(O)C1C/C=C\CCCC(=O)O (stereo partly specified) | 40% and 44% | 8% and 7% | 83% and 84% | 3% and 7% | 1% and 0% | 22% and 41% | 59% and 55% | 96% and 92% | 8% and 7% | 11% and 14%
COc1cc(Nc2ncc3c(n2)-c2ccc(Cl)cc2C(c2c(F)cccc2OC)=NC3)ccc1C(=O)O [ALISERTIB] | 50% and 47% | 10% and 9% | 82% and 81% | 3% and 9% | 0% | 25% and 47% | 50% and 52% | 96% and 90% | 7% and 9% | 31% and 30%

Same assay, conditions: human, 24 h, 1 µM, compound concentration 1 uM

Compound | Total Cell Count
CCCCCC(O)/C=C/[C@H]1C(=O)CC(O)C1C/C=C\CCCC(=O)O (stereo partly specified) | 611 and 492

Same assay, conditions: human, 24 h, 10 µM, compound concentration 10 uM

Compound | Population Apoptotic (%) | Population Fragmented Nuclei (%) | Population Healthy Nuclei (%) | Population Hoechst High Intensity Objects (%) | Population Membrane Permeable-Phenotype (%) | Population Mitochondria Different-Phenotype (%) | Population Mitotic Cells (%) | Population Normal (%) | Population Pyknosed Nuclei (%) | Population Tubulin-Different-Phenotype (%)
CCCCCC(O)/C=C/[C@H]1C(=O)CC(O)C1C/C=C\CCCC(=O)O (stereo partly specified) | 27% and 44% | 10% and 9% | 75% and 77% | 4% and 9% | 0% | 29% and 50% | 72% and 55% | 95% and 90% | 13% | 16% and 21%
COc1cc(Nc2ncc3c(n2)-c2ccc(Cl)cc2C(c2c(F)cccc2OC)=NC3)ccc1C(=O)O [ALISERTIB] | 54% and 56% | 8% and 12% | 74% and 55% |  | 0% and 1% | 75% and 86% | 45% and 43% | 93% and 65% | 16% and 31% | 64% and 50%

Same assay, conditions: human, 24 h, 10 µM, compound concentration 10 uM

Compound | Total Cell Count
CCCCCC(O)/C=C/[C@H]1C(=O)CC(O)C1C/C=C\CCCC(=O)O (stereo partly specified) | 523 and 388

Same assay, conditions: human, 48 h, 1 µM, compound concentration 1 uM

Compound | Population Apoptotic (%) | Population Fragmented Nuclei (%) | Population Healthy Nuclei (%) | Population Hoechst High Intensity Objects (%) | Population Membrane Permeable-Phenotype (%) | Population Mitochondria Different-Phenotype (%) | Population Mitotic Cells (%) | Population Normal (%) | Population Pyknosed Nuclei (%) | Population Tubulin-Different-Phenotype (%)
CCCCCC(O)/C=C/[C@H]1C(=O)CC(O)C1C/C=C\CCCC(=O)O (stereo partly specified) | 29% and 30% | 12% and 13% | 79% and 81% | 1% and 3% | 1% and 2% | 20% and 19% | 70% and 69% | 98% and 96% | 7% and 5% | 8% and 7%
COc1cc(Nc2ncc3c(n2)-c2ccc(Cl)cc2C(c2c(F)cccc2OC)=NC3)ccc1C(=O)O [ALISERTIB] | 31% and 57% | 14% and 16% | 79% and 77% |  | 0% | 14% and 27% | 68% and 42% | 96% and 84% | 5% | 17% and 24%

Same assay, conditions: human, 48 h, 1 µM, compound concentration 1 uM

Compound | Total Cell Count
CCCCCC(O)/C=C/[C@H]1C(=O)CC(O)C1C/C=C\CCCC(=O)O (stereo partly specified) | 864 and 775

Same assay, conditions: human, 48 h, 10 µM, compound concentration 10 uM

Compound | Population Apoptotic (%) | Population Fragmented Nuclei (%) | Population Healthy Nuclei (%) | Population Hoechst High Intensity Objects (%) | Population Membrane Permeable-Phenotype (%) | Population Mitochondria Different-Phenotype (%) | Population Mitotic Cells (%) | Population Normal (%) | Population Pyknosed Nuclei (%) | Population Tubulin-Different-Phenotype (%)
CCCCCC(O)/C=C/[C@H]1C(=O)CC(O)C1C/C=C\CCCC(=O)O (stereo partly specified) | 22% and 51% | 12% and 10% | 79% and 80% | 1% and 3% | 0% | 17% and 26% | 77% and 48% | 98% and 96% | 8% | 7% and 8%
COc1cc(Nc2ncc3c(n2)-c2ccc(Cl)cc2C(c2c(F)cccc2OC)=NC3)ccc1C(=O)O [ALISERTIB] | 48% and 82% | 13% and 19% | 78% and 61% |  | 0% and 4% | 57% and 73% |  | 94% and 67% | 7% and 19% | 42% and 38%

Same assay, conditions: human, 48 h, 10 µM, compound concentration 10 uM

Compound | Total Cell Count
CCCCCC(O)/C=C/[C@H]1C(=O)CC(O)C1C/C=C\CCCC(=O)O (stereo partly specified) | 815 and 544

— ChEMBL document CHEMBL5724801, “EUbOPEN Chemogenomics Library - Multiplex” (2024)
